This experiment has as its system Mycobacterium tuberculosis. Briefly: Antitubercular activity against Mycobacterium tuberculosis 90-221387. Format: functional. Put shortly:
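Agar proportion method on Middlebrook 7H10 with OADC; compounds serially diluted into molten agar (50-56 °C) to final 100 to 0.8 µg/mL. Inoculum from colonies in 7H9 broth, adjusted to McFarland no. 1, diluted 10-2; 33 µL spotted per quadrant. Incubated 35 °C, 10% CO2, 2 weeks; MIC = lowest concentration completely inhibiting growth.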

≈ marks a conversion by molar mass, not a printed value.

Broadly, the MIC is the smallest concentration in the dilution series that meets the test's criterion for growth inhibition. On to `CC(=O)c1ccc(C)o1`, for which the MIC turned out to be 323 µM (≈ 40 µg/mL). Regarding `COc1cc(OC)c2c(c1)O[C@H](c1ccc(O)c(OC)c1)[C@H](O)C2`, inhibition of growth (MIC) required 151 µM (≈ 50.1 µg/mL). The molecule `COc1cc([C@H]2OC[C@H]3[C@@H]2CO[C@@H]3c2cc(OC)c(O)c(OC)c2)cc(OC)c1O` (racemic) [SYRINGARESINOL] gave an MIC of 239 µM (≈ 100 µg/mL).

`O=Cc1ccc(O)cc1` [4-HYDROXYBENZALDEHYDE] showed an MIC of 369 µM (≈ 45 µg/mL). As for `O=C(O)c1ccccc1` [BENZOIC ACID], the figure is 328 µM (≈ 40 µg/mL).

`CCCCCCCCCCCC(=O)O` [DODECANOATE]: it took 62.5 µM (≈ 12.5 µg/mL) to inhibit growth (MIC). On to `C=C1OC(=O)/C(=C/CCCCCCCCCCCCC)[C@@H]1O` [ISOOBTUSILACTONE A], for which it took 22.5 µM (≈ 6.93 µg/mL) to inhibit growth (MIC).

The molecule `CCCCCCCCCCCCCCCCCCCCCCCCCCCC(O)O` [KOTODIOL] displayed an MIC of 117 µM (≈ 50.1 µg/mL). The molecule `CCCCCCCCCCCCC/C=C1/C(=O)O[C@@]2(C)O[C@H](CCCCCCCCCCCCC)O[C@@H]12` [KOTOLACTONE A] yielded an MIC of 40.1 µM (≈ 20.9 µg/mL).

In turn, `C#CCCCCCCCCC/C=C1/C(=O)O[C@@H](C)[C@H]1O` [LINCOMOLIDE B] displayed an MIC of 10.2 µM (≈ 2.83 µg/mL). As for `O=C(O)c1ccc(O)c(O)c1` [PROTOCATECHUIC ACID], the figure is 649 µM (≈ 100 µg/mL); as for `CO[C@H]1/C=C/O[C@@]2(C)Oc3c(C)c(O)c4c(O)c(c(/C=N/N5CCN(C)CC5)c(O)c4c3C2=O)NC(=O)/C(C)=C\C=C\[C@H](C)[C@H](O)[C@@H](C)[C@@H](O)[C@@H](C)[C@H](OC(C)=O)[C@@H]1C` [RIFAMPIN], 0.24 µM (≈ 0.198 µg/mL); as for `COc1cc(C=O)cc(OC)c1O` [SYRINGALDEHYDE], 137 µM (≈ 25 µg/mL). As for `COc1cc(C=O)ccc1O` [VANILLIN], the figure is 82.2 µM (≈ 12.5 µg/mL).

Values taken from ChEMBL document CHEMBL1141798, “Antitubercular constituents from the stem wood of Cinnamomum kotoense” (2005).
